≈ marks a conversion by molar mass, not a printed value. Calls of active or inactive are those of the source. The calls are words filed in the database; no cut-off is given here.
Experiments:
[1] = test system: Candida albicans; test: Antifungal activity against Candida albicans CA4 after 48 hrs by broth microdilution method; format: functional; conditions: CA4, 48 h
Summary of the method: (§1)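 CLSI M27-A2 broth microdilution of clinical isolates in RPMI 1640 buffered to pH 7.0 with 0.165 M MOPS. Final inoculum 0.5 x 10^3 to 2.5 x 10^3 cells/ml, incubated 35°C for 48 h. Growth read as OD490 with background subtracted. MIC taken as the lowest drug concentration giving 80% growth reduction versus drug-free control. Run in triplicate.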

[2] = test system: Candida albicans; test: Antifungal activity against Candida albicans CA10 after 48 hrs by broth microdilution method; format: functional; conditions: CA10, 48 h; summary of the method: as §1
[3] = test system: Candida albicans; test: Antifungal activity against Candida albicans CA135 after 48 hrs by broth microdilution method; format: functional; conditions: CA135, 48 h; summary of the method: as §1
[4] = test system: Candida albicans; test: Antifungal activity against Candida albicans CA3 after 48 hrs by broth microdilution method; format: functional; conditions: CA3, 48 h; summary of the method: as §1
[5] = test system: Candida albicans; test: Antifungal activity against Candida albicans CA138 after 48 hrs by broth microdilution method; format: functional; conditions: CA138, 48 h; summary of the method: as §1
[6] = test system: Candida albicans; test: Antifungal activity against Candida albicans CA132 after 48 hrs by broth microdilution method; format: functional; conditions: CA132, 48 h; summary of the method: as §1
[7] = test system: Candida albicans; test: Antifungal activity against Candida albicans CA1 after 48 hrs by broth microdilution method; format: functional; conditions: CA1, 48 h; summary of the method: as §1
[8] = test system: Candida albicans; test: Antifungal activity against Candida albicans CA2 after 48 hrs by broth microdilution method; format: functional; conditions: CA2, 48 h; summary of the method: as §1
[9] = test system: Candida albicans; test: Antifungal activity against Candida albicans CA127 after 48 hrs by broth microdilution method; format: functional; conditions: CA127, 48 h; summary of the method: as §1
[10] = test system: Candida albicans; test: Antifungal activity against Candida albicans CA137 after 48 hrs by broth microdilution method; format: functional; conditions: CA137, 48 h; summary of the method: as §1
[11] = test system: Candida albicans; test: Antifungal activity against Candida albicans CA10 assessed as cell viability after 2 hrs by XTT reduction assay in presence of ketoconazole; format: functional, organism-based
Summary of the method: (§2)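 Viability was read on CA10 time-kill cultures grown in RPMI 1640 from 10^5 CFU/ml. Treatments were RAB 8 µg/ml plus FLC 8 µg/ml, ITR 8 µg/ml or KCZ 2 µg/ml, with DMSO <1%. At each sampling time a 100-µl aliquot got XTT-menadione (final 0.25 mg/ml and 5 µM) and was held in the dark up to 2 h at 35°C. Formazan was read at 490 nm; triplicate means.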

[12] = test system: Candida albicans; test: Antifungal activity against Candida albicans CA3 after 48 hrs by broth microdilution method in presence of ketoconazole; format: functional
Summary of the method: (§3)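 Checkerboard broth microdilution (CLSI M27-A2) on clinical isolates in RPMI 1640 buffered to pH 7.0 with 0.165 M MOPS. Final inoculum was 0.5 x 10^3 to 2.5 x 10^3 CFU/ml. RAB was tested at 0.25–16 µg/ml against FLC at 0.008–8 µg/ml, or against KCZ or ITR at 0.001–1 µg/ml. Plates ran 48 h at 35°C, read by background-subtracted OD490. MIC was taken at 80% growth reduction versus drug-free control. Run in triplicate.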

[13] = test system: Candida albicans; test: Antifungal activity against Candida albicans CA132 after 48 hrs by broth microdilution method in presence of fluconazole; format: functional; summary of the method: as §3
[14] = test system: Candida albicans; test: Antifungal activity against Candida albicans CA127 after 48 hrs by broth microdilution method in presence of fluconazole; format: functional; summary of the method: as §3
[15] = test system: Candida albicans; test: Antifungal activity against Candida albicans CA137 after 48 hrs by broth microdilution method in presence of ketoconazole; format: functional; summary of the method: as §3
[16] = test system: Candida albicans; test: Antifungal activity against Candida albicans CA127 after 48 hrs by broth microdilution method in presence of itraconazole; format: functional; summary of the method: as §3
[17] = test system: Candida albicans; test: Antifungal activity against Candida albicans CA138 after 48 hrs by broth microdilution method in presence of itraconazole; format: functional; summary of the method: as §3
[18] = test system: Candida albicans; test: Antifungal activity against Candida albicans CA1 after 48 hrs by broth microdilution method in presence of ketoconazole; format: functional; summary of the method: as §3
[19] = test system: Candida albicans; test: Antifungal activity against Candida albicans CA132 after 48 hrs by broth microdilution method in presence of ketoconazole; format: functional; summary of the method: as §3
[20] = test system: Candida albicans; test: Antifungal activity against Candida albicans CA10 after 48 hrs by broth microdilution method in presence of fluconazole; format: functional; summary of the method: as §3
[21] = test system: Candida albicans; test: Antifungal activity against Candida albicans CA10 assessed as cell viability after 2 hrs by XTT reduction assay in presence of itraconazole; format: functional, organism-based; summary of the method: as §2
[22] = test system: Candida albicans; test: Antifungal activity against Candida albicans CA3 after 48 hrs by broth microdilution method in presence of fluconazole; format: functional; summary of the method: as §3
[23] = test system: Candida albicans; test: Antifungal activity against Candida albicans CA10 assessed as log reduction in fungal burden at 8 ug/ml after 48 hrs by time kill analysis in presence of itraconazole; format: functional, organism-based
Summary of the method: (§4)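 Time-kill on CA10 in RPMI 1640 starting at 10^5 CFU/ml. Treatments were RAB 8 µg/ml combined with FLC 8 µg/ml, ITR 8 µg/ml or KCZ 2 µg/ml; DMSO <1%; drug-free growth control. Samples were taken before treatment and at 6, 12, 24 and 48 h, then diluted, plated and counted after 48 h at 35°C.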

[24] = test system: Candida albicans; test: Antifungal activity against Candida albicans CA2 after 48 hrs by broth microdilution method in presence of ketoconazole; format: functional; summary of the method: as §3
[25] = test system: Candida albicans; test: Antifungal activity against Candida albicans CA2 after 48 hrs by broth microdilution method in presence of fluconazole; format: functional; summary of the method: as §3
[26] = test system: Candida albicans; test: Antifungal activity against Candida albicans CA4 after 48 hrs by broth microdilution method in presence of ketoconazole; format: functional; summary of the method: as §3
[27] = test system: Candida albicans; test: Antifungal activity against Candida albicans CA4 after 48 hrs by broth microdilution method in presence of fluconazole; format: functional; summary of the method: as §3
[28] = test system: Candida albicans; test: Antifungal activity against Candida albicans CA137 after 48 hrs by broth microdilution method in presence of itraconazole; format: functional; summary of the method: as §3
[29] = test system: Candida albicans; test: Antifungal activity against Candida albicans CA135 after 48 hrs by broth microdilution method in presence of fluconazole; format: functional; summary of the method: as §3
[30] = test system: Candida albicans; test: Antifungal activity against Candida albicans CA1 after 48 hrs by broth microdilution method in presence of fluconazole; format: functional; summary of the method: as §3
[31] = test system: Candida albicans; test: Antifungal activity against Candida albicans CA1 after 48 hrs by broth microdilution method in presence of itraconazole; format: functional; summary of the method: as §3
[32] = test system: Candida albicans; test: Antifungal activity against Candida albicans CA138 after 48 hrs by broth microdilution method in presence of fluconazole; format: functional; summary of the method: as §3
[33] = test system: Candida albicans; test: Antifungal activity against Candida albicans CA138 after 48 hrs by broth microdilution method in presence of ketoconazole; format: functional; summary of the method: as §3
[34] = test system: Candida albicans; test: Antifungal activity against Candida albicans CA135 after 48 hrs by broth microdilution method in presence of itraconazole; format: functional; summary of the method: as §3
[35] = test system: Candida albicans; test: Antifungal activity against Candida albicans CA10 after 48 hrs by broth microdilution method in presence of ketoconazole; format: functional; summary of the method: as §3
[36] = test system: Candida albicans; test: Antifungal activity against Candida albicans CA137 after 48 hrs by broth microdilution method in presence of fluconazole; format: functional; summary of the method: as §3
[37] = test system: Candida albicans; test: Antifungal activity against Candida albicans CA2 after 48 hrs by broth microdilution method in presence of itraconazole; format: functional; summary of the method: as §3
[38] = test system: Candida albicans; test: Antifungal activity against Candida albicans CA10 after 48 hrs by broth microdilution method in presence of itraconazole; format: functional; summary of the method: as §3
[39] = test system: Candida albicans; test: Antifungal activity against Candida albicans CA10 assessed as log reduction in fungal burden at 8 ug/ml after 48 hrs by time kill analysis in presence of ketoconazole; format: functional, organism-based; summary of the method: as §4
[40] = test system: Candida albicans; test: Antifungal activity against Candida albicans CA127 after 48 hrs by broth microdilution method in presence of ketoconazole; format: functional; summary of the method: as §3
[41] = test system: Candida albicans; test: Antifungal activity against Candida albicans CA10 assessed as cell viability after 2 hrs by XTT reduction assay in presence of fluconazole; format: functional, organism-based; summary of the method: as §2
[42] = test system: Candida albicans; test: Antifungal activity against Candida albicans CA10 assessed as log reduction in fungal burden at 8 ug/ml after 48 hrs by time kill analysis in presence of fluconazole; format: functional, organism-based; summary of the method: as §4
[43] = test system: Candida albicans; test: Antifungal activity against Candida albicans CA4 after 48 hrs by broth microdilution method in presence of itraconazole; format: functional; summary of the method: as §3
[44] = test system: Candida albicans; test: Antifungal activity against Candida albicans CA3 after 48 hrs by broth microdilution method in presence of itraconazole; format: functional; summary of the method: as §3
[45] = test system: Candida albicans; test: Antifungal activity against Candida albicans CA135 after 48 hrs by broth microdilution method in presence of ketoconazole; format: functional; summary of the method: as §3
[46] = test system: Candida albicans; test: Antifungal activity against Candida albicans CA132 after 48 hrs by broth microdilution method in presence of itraconazole; format: functional; summary of the method: as §3

CC(=O)N1CCN(c2ccc(OCC3COC(Cn4ccnc4)(c4ccc(Cl)cc4Cl)O3)cc2)CC1 (stereo unspecified) [KETOCONAZOLE]
MIC [1]: 0.062 µg/mL (≈ 0.117 µM) | MIC [2]: 16 µg/mL (≈ 30.1 µM) | MIC [3]: 16 µg/mL (≈ 30.1 µM) | MIC [4]: 0.062 µg/mL (≈ 0.117 µM) | MIC [5]: 16 µg/mL (≈ 30.1 µM) | MIC [6]: 0.031 µg/mL (≈ 0.0583 µM) | MIC [7]: 0.031 µg/mL (≈ 0.0583 µM) | MIC [8]: 0.016 µg/mL (≈ 0.0301 µM) | MIC [9]: 0.031 µg/mL (≈ 0.0583 µM) | MIC [10]: 16 µg/mL (≈ 30.1 µM)

CC(C)[C@H]1CC[C@@H]2[C@]1(C)CC[C@]1(C)[C@H]3CC[C@@H]4[C@](C(=O)O)(C[C@@H](O)[C@H](O)[C@@]4(C)C(=O)O)C3=CC[C@@]21C [RETIGERIC ACID B]
Activity [11]: Active | fractional inhibitory concentration index (FICI) [12]: 0.25 | fractional inhibitory concentration index (FICI) [13]: 0.75 | fractional inhibitory concentration index (FICI) [14]: 0.5 | fractional inhibitory concentration index (FICI) [15]: 0.25 | MIC [1]: 8 µg/mL (≈ 15.9 µM) | MIC [2]: 16 µg/mL (≈ 31.8 µM) | fractional inhibitory concentration index (FICI) [16]: 0.375 | fractional inhibitory concentration index (FICI) [17]: 0.254 | fractional inhibitory concentration index (FICI) [18]: 0.375 | fractional inhibitory concentration index (FICI) [19]: 0.625 | fractional inhibitory concentration index (FICI) [20]: 0.126 | Activity [21]: Active | fractional inhibitory concentration index (FICI) [22]: 0.5 | Activity [23]: Active | fractional inhibitory concentration index (FICI) [24]: 0.253 | fractional inhibitory concentration index (FICI) [25]: 0.25 | fractional inhibitory concentration index (FICI) [26]: 0.75 | MIC [3]: 16 µg/mL (≈ 31.8 µM) | fractional inhibitory concentration index (FICI) [27]: 0.625 | MIC [4]: 16 µg/mL (≈ 31.8 µM) | fractional inhibitory concentration index (FICI) [28]: 0.258 | fractional inhibitory concentration index (FICI) [29]: 0.127 | MIC [5]: 8 µg/mL (≈ 15.9 µM) | fractional inhibitory concentration index (FICI) [30]: 0.5 | MIC [6]: 8 µg/mL (≈ 15.9 µM) | MIC [7]: 8 µg/mL (≈ 15.9 µM) | fractional inhibitory concentration index (FICI) [31]: 0.75 | fractional inhibitory concentration index (FICI) [32]: 0.252 | fractional inhibitory concentration index (FICI) [33]: 0.254 | fractional inhibitory concentration index (FICI) [34]: 0.254 | MIC [8]: 16 µg/mL (≈ 31.8 µM) | fractional inhibitory concentration index (FICI) [35]: 0.254 | fractional inhibitory concentration index (FICI) [36]: 0.252 | fractional inhibitory concentration index (FICI) [37]: 0.375 | fractional inhibitory concentration index (FICI) [38]: 0.252 | Activity [39]: Active | fractional inhibitory concentration index (FICI) [40]: 0.625 | MIC [9]: 16 µg/mL (≈ 31.8 µM) | Activity [41]: Active | Activity [42]: Active | fractional inhibitory concentration index (FICI) [43]: 0.625 | MIC [10]: 16 µg/mL (≈ 31.8 µM) | fractional inhibitory concentration index (FICI) [44]: 0.375 | fractional inhibitory concentration index (FICI) [45]: 0.125 | fractional inhibitory concentration index (FICI) [46]: 0.75

— ChEMBL document CHEMBL1629670, “In vitro activities of retigeric acid B alone and in combination with azole antifungal agents against Candida albicans” (2009)
